Active and inactive are the calls of the source. No cut-off for these calls is given here.
How the values were obtained:
[1] = Antioxidant activity assessed as DPPH radical scavenging activity at 0.5 mM measured at 21.33 +/- 0.6 mins; assay type: functional
In short: (§1)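 DPPH (0.3 mM) in ethanol was mixed with the test compound at final concentrations of 0–1 mM. Absorbance at 518 nm was read every 30 min for 180 min. BHT served as the positive control.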

[2] = Antioxidant activity assessed as DPPH radical scavenging activity at 0.25 mM measured at 22.5 +/- 0.87 mins; assay type: functional; in short: as §1
[3] = system: 5637; assay: Antiproliferative activity in human 5637 cells assessed as inhibition of cell growth incubated for 24 hrs by MTT assay; assay type: functional, cell-based; conditions: Homo sapiens, 5637, 24 h
In short: (§2)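 Bladder carcinoma 5637 cells in log phase were grown in DMEM with 10% FBS at 37 °C, 5% CO2. They were seeded at 2 x 10^4 per well and treated 24 and 48 h, with DMSO up to 0.5% as vehicle. MTT was added for 3 h and A492 read. Inhibition = (1 − Abs treated/Abs control) x 100. Results are mean ± SEM.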

[4] = system: 5637; assay: Antiproliferative activity in human 5637 cells assessed as inhibition of cell growth incubated for 48 hrs by MTT assay; assay type: functional, cell-based; conditions: Homo sapiens, 5637, 48 h; in short: as §2
[5] = Antioxidant activity assessed as inhibition of Fe2+-induced phosphatidylcholine oxidation at 200 uM […] by TBARS assay; assay type: functional
[6] = Antioxidant activity assessed as DPPH radical scavenging activity at 1 mM incubated for 90 mins; assay type: functional
In short: (§3)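 Each compound mixed with 0.3 mM DPPH in ethanol. Most tests used 1 mM compound; the concentration curve covered final 0 - 1 mM. Absorbance at 518 nm was read every 30 min for 180 min. BHT served as positive control.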

[7] = Thiol peroxidase-like activity assessed as induction of hydrogen peroxide decomposition at 450 uM using benzenethiol incubated for 20 mins; assay type: functional
In short: (§4)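 This is a GPx-mimetic assay using benzenethiol (2.5 mM) instead of glutathione. The mix held ethanol, compound at final 0 - 450 μM or DMSO blank, and hydrogen peroxide (2.3 mM).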

[8] = Thiol peroxidase-like activity assessed as induction of hydrogen peroxide decomposition at 50 to 250 uM using benzenethiol incubated for 20 mins; assay type: functional; in short: as §4
[9] = Toxicity in human leukocytes assessed as reduction in cell viability at 1 mM incubated for 3 hrs; assay type: cell-based; conditions: 1000 µM
In short: (§5)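 Human leukocytes were isolated (2 x 10^6/mL) and incubated 3 h in Hank's buffer with 10% human plasma. Controls were DMSO 0.5% vehicle and 1 mM t-butyl hydroperoxide as positive control.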

[10] = Antioxidant activity assessed as inhibition of Fe2+-induced phosphatidylcholine oxidation incubated for 1 hr by TBARS assay; assay type: functional
[11] = system: 5637; assay: Antiproliferative activity in human 5637 cells assessed as inhibition of cell growth at 6.25 to 12.5 uM incubated for 24 hrs by MTT assay; assay type: functional; in short: as §2
[12] = system: 5637; assay: Antiproliferative activity in human 5637 cells assessed as inhibition of cell growth at 6.25 to 12.5 uM incubated for 48 hrs by MTT assay; assay type: functional; in short: as §2
[13] = system: 5637; assay: Cell cycle arrest in human 5637 cells assessed as reduction in accumulation at G1 phase at 12.5 uM by propidium iodide staining based flow cytometry; assay type: functional
In short: (§6)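 5637 cells were seeded at 1x10^5 and synchronized 24 h in serum-free medium. They were then treated 24 h at 12,5 µM. DNA content was measured by propidium iodide staining with a kit and flow cytometry.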

[14] = system: 5637; assay: Cell cycle arrest in human 5637 cells assessed as increase in accumulation at S phase at 12.5 uM by propidium iodide staining based flow cytometry; assay type: functional; in short: as §6
[15] = system: 5637; assay: Cell cycle arrest in human 5637 cells assessed as increase in accumulation at subG1 phase at 12.5 uM by propidium iodide staining based flow cytometry; assay type: functional; in short: as §6
[16] = Antioxidant activity assessed as DPPH radical scavenging activity at 1 mM measured at 38.7 +/- 8.9 mins; assay type: functional; in short: as §3
[17] = Antioxidant activity assessed as DPPH radical scavenging activity at 0.5 mM measured at 77.3 +/- 10.3 mins; assay type: functional; in short: as §3
[18] = Antioxidant activity assessed as DPPH radical scavenging activity at 0.25 mM measured at 104.7 +/- 10.0 mins; assay type: functional; in short: as §3
[19] = Antioxidant activity assessed as DPPH radical scavenging activity at 0.1 mM measured at >180 mins; assay type: functional; in short: as §3
[20] = Thiol peroxidase-like activity assessed as induction of hydrogen peroxide decomposition at 55 to 225 uM using benzenethiol in presence of thiophenol incubated for 20 mins; assay type: functional; in short: as §4
[21] = Toxicity in human leukocytes assessed as reduction in cell viability at 100 uM incubated for 3 hrs; assay type: cell-based; in short: as §5
[22] = system: Mus musculus; assay: Toxicity in Swiss mouse assessed as appearance of overt toxic signs at 100 umol/kg, sc measured over 7 days; assay type: organism-based; conditions: in vivo, 168 h
In short: (§7)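 Adult male Swiss mice were randomized into two groups, n = 4 each. They received a subcutaneous injection of 100 μmol/kg compound or DMSO vehicle (1 mL/kg).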

[23] = system: Mus musculus; assay: Toxicity in Swiss mouse assessed as effect on food intake level at 100 umol/kg, sc measured over 7 days; assay type: organism-based; conditions: in vivo, 168 h; in short: as §7
[24] = system: Mus musculus; assay: Toxicity in Swiss mouse assessed as effect on water intake level at 100 umol/kg, sc measured over 7 days; assay type: organism-based; conditions: in vivo, 168 h; in short: as §7
[25] = system: Mus musculus; assay: Toxicity in Swiss mouse assessed as effect on body weight level at 100 umol/kg, sc measured over 7 days; assay type: organism-based; conditions: in vivo, 168 h; in short: as §7
[26] = system: Mus musculus; assay: Toxicity in Swiss mouse assessed as effect on brain to body weight ratio level at 100 umol/kg, sc after 7 days; assay type: organism-based; conditions: in vivo, 168 h; in short: as §7
[27] = system: Mus musculus; assay: Toxicity in Swiss mouse assessed as effect on liver to body weight ratio level at 100 umol/kg, sc after 7 days; assay type: organism-based; conditions: in vivo, 168 h; in short: as §7
[28] = system: Mus musculus; assay: Toxicity in Swiss mouse assessed as effect on kidney to body weight ratio level at 100 umol/kg, sc after 7 days; assay type: organism-based; conditions: in vivo, 168 h; in short: as §7
[29] = system: Mus musculus; assay: Toxicity in Swiss mouse assessed as effect on spleen to body weight ratio level at 100 umol/kg, sc after 7 days; assay type: organism-based; conditions: in vivo, 168 h; in short: as §7
[30] = system: Mus musculus; assay: Renal toxicity in Swiss mouse assessed as effect on urea level at 100 umol/kg, sc after 7 days; assay type: organism-based; conditions: in vivo, 168 h; in short: as §7
[31] = system: Mus musculus; assay: Renal toxicity in Swiss mouse assessed as effect on creatinine level at 100 umol/kg, sc after 7 days; assay type: organism-based; conditions: in vivo, 168 h; in short: as §7
[32] = system: Mus musculus; assay: Hepatic toxicity in Swiss mouse assessed as effect on ALT level at 100 umol/kg, sc after 7 days; assay type: organism-based; conditions: in vivo, 168 h; in short: as §7
[33] = system: Mus musculus; assay: Hepatic toxicity in Swiss mouse assessed as effect on AST level at 100 umol/kg, sc after 7 days; assay type: organism-based; conditions: in vivo, 168 h; in short: as §7
[34] = Toxicity in Swiss mouse assessed as mortality level at 100 umol/kg, sc measured over 7 days; assay type: organism-based; conditions: in vivo, read-out: Activity; in short: as §7

## Cc1cc(C(C)(C)C)c(O)c(C(C)(C)C)c1
[1]
  inhibition: 50%
[2]
  inhibition: 50%

## Cc1cn([C@H]2C[C@H](N=[N+]=[N-])[C@@H](CO)O2)c(=O)[nH]c1=O [ZIDOVUDINE]
[3]
  IC50: 129 µM

## Cc1cn([C@H]2C[C@H](N)[C@@H](C[Se]c3ccccc3)O2)c(=O)[nH]c1=O
[4]
  IC50: > 100 µM
[5]
  inhibition: inactive
[6]
  inhibition: inactive
[7]
  Activity: Active

## O=c1c2ccccc2[se]n1-c1ccccc1
[8]
  Activity: Active

## CC(C)(C)OO [TERT-BUTYL HYDROPEROXIDE]
[9]
  Activity: 40%

## Cc1ccc([Se]C[C@H]2O[C@@H](n3cc(C)c(=O)[nH]c3=O)C[C@@H]2N)cc1
[4]
  IC50: > 100 µM
[5]
  inhibition: inactive
[6]
  inhibition: inactive
[7]
  Activity: Active

## Cc1ccccc1[Se]C[C@H]1O[C@@H](n2cc(C)c(=O)[nH]c2=O)C[C@@H]1N
[4]
  IC50: > 100 µM
[5]
  inhibition: inactive
[6]
  inhibition: inactive
[7]
  Activity: Active

## Cc1cn([C@H]2C[C@H](N)[C@@H](CSc3ccccc3)O2)c(=O)[nH]c1=O
[4]
  IC50: > 100 µM
[5]
  inhibition: inactive
[6]
  inhibition: inactive

## Cc1cn([C@H]2C[C@H](N)[C@@H](CSc3ccc(Cl)cc3)O2)c(=O)[nH]c1=O
[4]
  IC50: > 100 µM
[5]
  inhibition: inactive
[6]
  inhibition: inactive

## c1ccc([Se][Se]c2ccccc2)cc1
[10]
  IC50: 233 µM
[8]
  Activity: Active

## Cc1cn([C@H]2C[C@H](N)[C@@H](C[Te]c3ccccc3)O2)c(=O)[nH]c1=O
[11]
  growth inhibition (GI): >50%
[12]
  growth inhibition (GI): >50%
[3]
  IC50: 6.61 µM
[4]
  IC50: 7.94 µM
[13]
  Activity: Active
[14]
  Activity: Active
[15]
  Activity: inactive
[5]
  inhibition: Active
[10]
  IC50: 4.67 µM
[6]
  inhibition: Active
[16]
  inhibition: 50%
[17]
  inhibition: 50%
[18]
  inhibition: 50%
[19]
  inhibition: 50%
[7]
  Activity: Active
[20]
  Activity: Active
[21]
  Activity: Non-Toxic
[22]
  Activity: Non-Toxic
[23]
  Activity: Non-Toxic
[24]
  Activity: Non-Toxic
[25]
  Activity: Non-Toxic
[26]
  Activity: Non-Toxic
[27]
  Activity: Non-Toxic
[28]
  Activity: Non-Toxic
[29]
  Activity: Non-Toxic
[30]
  Activity: Non-Toxic
[31]
  Activity: Non-Toxic
[32]
  Activity: Non-Toxic
[33]
  Activity: Non-Toxic
[34]
  mortality at 168 h: 25%

## Cc1ccc(SC[C@H]2O[C@@H](n3cc(C)c(=O)[nH]c3=O)C[C@@H]2N)cc1
[4]
  IC50: > 100 µM
[5]
  inhibition: inactive
[6]
  inhibition: inactive

## Cc1cn([C@H]2C[C@H](N)[C@@H](C[Se]c3ccc(Cl)cc3)O2)c(=O)[nH]c1=O
[4]
  IC50: > 100 µM
[5]
  inhibition: inactive
[6]
  inhibition: inactive

## COc1ccc([Se]C[C@H]2O[C@@H](n3cc(C)c(=O)[nH]c3=O)C[C@@H]2N)cc1
[4]
  IC50: > 100 µM
[5]
  inhibition: inactive
[6]
  inhibition: inactive
[7]
  Activity: Active

## COc1ccc(SC[C@H]2O[C@@H](n3cc(C)c(=O)[nH]c3=O)C[C@@H]2N)cc1
[4]
  IC50: > 100 µM
[5]
  inhibition: inactive
[6]
  inhibition: inactive
[7]
  Activity: Active

## Cc1c(C)c2c(c(C)c1O)CC[C@@](C)(CCC[C@H](C)CCC[C@H](C)CCCC(C)C)O2 [ALPHA-TOCOPHEROL]
[10]
  IC50: 35.3 µM

Source: ChEMBL document CHEMBL4138071, “Synthesis, antioxidant and antitumoral activities of 5'-arylchalcogeno-3-aminothymidine (ACAT) derivatives” (Medchemcomm, 2017)
